The test system of assay [1] is Mus musculus. The assay can be described thus: % EMT-6 tumor regression response induced in BALB/c mice after ZnPc and Photofrin-mediated photodynamic therapy (PDT) at a concentration of 1 uM/kg. The class given is functional. The essentials: (§1)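 In male BALB/c mice (18–22 g), intradermal EMT-6 tumors on each hind thigh were grown 6–8 days to 3–5-mm diameter. Mice then received 1 or 2 μmol kg⁻¹ dye i.v. in Cremophor emulsion, with red-light exposure 24 h later. Scored as percent of animals showing complete tumor regression 3 weeks after PDT.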

The subject of assay [2] is EMT6. Nature of the assay: Light dose required to kill 90% of cells(EMT-6 mammary tumor cell line) after 1 hr incubation with 1 uM concentration. In kind it is functional, Mus musculus. The essentials:
(§2)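 EMT-6 cells were seeded at 15 × 10³ per well and incubated 1 or 24 h at 37 °C with 1 μM dye from Cremophor emulsion in Waymouth 1% FBS. They were rinsed, refed with 15% FBS, and given red light (10 mW cm⁻²) over 0.1–20 J cm⁻². After overnight incubation, viability was read by MTT (595 nm). LD₉₀ was extrapolated from survival curves, with eightfold replicates per light dose and at least three experiments.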

Assay [3] deals with Mus musculus. The assay can be described thus: % EMT-6 tumor necrosis response induced in BALB/c mice after ZnPc and Photofrin-mediated photodynamic therapy (PDT) at a concentration of 1 uM/kg. The class given is functional.
The subject of assay [4] is Mus musculus. The assay can be described thus: % EMT-6 tumor edema response induced in BALB/c mice after ZnPc and Photofrin-mediated photodynamic therapy (PDT) at a concentration of 1 umol/kg; Extensive. The class given is functional, organism-based. The conditions noted are these: tested as the Zn salt or complex. The essentials: (§3)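 Male BALB/c mice (18–22 g), shaved and depilated, bore EMT-6 tumors from intradermal injection of 2 × 10⁵ cells into each hind thigh. At 6–8 days (tumors 3–5-mm diameter, 2–3-mm thick), dye was given i.v. as a Cremophor emulsion (0.2 mL/20 g) at 1 or 2 μmol kg⁻¹. Red light followed 24 h later. Edema was scored 24 h after PDT as light (+), medium (++), important (+++) or extensive (++++).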

Assay [5] has as its system EMT6. The assay can be described thus: Drug dose required to kill 90% of cells(EMT-6 mammary tumor cell line) after 24 hr incubation with a fixed fluence of 2.4 J cm-2. The class given is functional, Mus musculus. The essentials:
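EMT-6 mouse mammary tumour cells were grown in Waymouth's medium with 15% FBS. They were seeded at 15 × 10³ per well overnight, then given dye (Cremophor emulsion diluted in Waymouth 1% FBS) for 1 or 24 h at 37 °C. Cells were rinsed and refed, then exposed to red light (λ > 590 nm, 10 mW cm⁻²) to 2.4 J cm⁻². MTT was read at 595 nm the next day. Dye-free cells set 100% survival.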

The test system of assay [6] is EMT6. The assay can be described thus: Light dose required to kill 90% of cells(EMT-6 mammary tumor cell line) after 24 hr incubation with 1 uM concentration. In kind it is functional, Mus musculus. Summed up:
as §2

The subject of assay [7] is Mus musculus. Nature of the assay: % EMT-6 tumor edema response induced in BALB/c mice after ZnPc and Photofrin-mediated photodynamic therapy (PDT) at a concentration of 2 umol/kg; Extensive. The class given is functional, organism-based. The conditions noted are these: tested as the Zn salt or complex. The essentials: as §3
The test system of assay [8] is Mus musculus. The assay can be described thus: % EMT-6 tumor regression response induced in BALB/c mice after ZnPc and Photofrin-mediated photodynamic therapy (PDT) at a concentration of 2 umol/kg. The class given is functional. The essentials: as §1
In assay [9] the test system is Mus musculus. The assay can be described thus: % EMT-6 tumor edema response induced in BALB/c mice after ZnPc and Photofrin-mediated photodynamic therapy (PDT) at a concentration of 1 umol/kg; Light. The conditions noted are these: tested as the Zn salt or complex. In kind it is functional, organism-based. The essentials:
as §3

For assay [10], the system named is Mus musculus. The assay can be described thus: % EMT-6 tumor edema response induced in BALB/c mice after ZnPc and Photofrin-mediated photodynamic therapy (PDT) at a concentration of 1 umol/kg; Important. In kind it is functional, organism-based. Particulars: tested as the Zn salt or complex. Summed up: as §3
Assay [11] relates to Mus musculus. Nature of the assay: % EMT-6 tumor edema response induced in BALB/c mice after ZnPc and Photofrin-mediated photodynamic therapy (PDT) at a concentration of 2 umol/kg; Important. The conditions noted are these: tested as the Zn salt or complex. The class given is functional, organism-based. Summed up:
as §3

Assay [12] has as its system Mus musculus. The assay can be described thus: % EMT-6 tumor edema response induced in BALB/c mice after ZnPc and Photofrin-mediated photodynamic therapy (PDT) at a concentration of 10 uM/kg. In kind it is functional, organism-based. The conditions noted are these: tested as the Zn salt or complex.
The subject of assay [13] is Mus musculus. The assay can be described thus: % EMT-6 tumor regression response induced in BALB/c mice after ZnPc and Photofrin-mediated photodynamic therapy (PDT) at a concentration of 10 uM/kg. The class given is functional.
Assay [14] has as its system Mus musculus. Nature of the assay: % EMT-6 tumor necrosis response induced in BALB/c mice after ZnPc and Photofrin-mediated photodynamic therapy (PDT) at a concentration of 10 uM/kg. In kind it is functional, organism-based. The conditions noted are these: tested as the Zn salt or complex.
Assay [15] has as its system V-79 (Cricetulus griseus). Nature of the assay: Drug dose required to kill 90% of cells after 1 hr incubation with a fixed fluence of 2.4 J cm-2. (assay with Chinese hamster V-79 fibroblasts).
The subject of assay [16] is EMT6. The conditions noted are these: Mus musculus.
The species named for assay [17] is Mus musculus. Particulars: BALB/c, 2 umol/kg.
Where [18] appears, read: Mus musculus, tested as the Zn salt or complex.

The values below come from ChEMBL document CHEMBL1131227, “Hydroxyphthalocyanines as potential photodynamic agents for cancer therapy” (1998).

SMILES strings stand for the structures. Calls of active or inactive are those of the source. The rule behind the calls is not given here.

On to `Oc1ccc2c(c1)-c1nc-2nc2[n-]c(nc3nc(nc4[n-]c(n1)c1ccccc41)-c1ccccc1-3)c1ccccc21.[Zn+2]`, for which the Tumor response in the assay on Mus musculus [1] is recorded as 12%; in the assay with Mus musculus [3], 100%; in the assay on Mus musculus [4], “Extensive”; in the assay with Mus musculus [7], “Extensive”; with Mus musculus [8], 25%. The LD90 with EMT6 [2] came out at 0.4 J cm**-2; in the assay with EMT6 [6] it was 0.15 J cm**-2. In addition, the LC90 with EMT6 [5] is 0.12 µM.

In the case of `Oc1ccc2c(c1)-c1nc-2nc2[n-]c(nc3nc(nc4[n-]c(n1)c1ccccc41)-c1ccc(O)cc1-3)c1ccc(O)cc21.[Zn+2]`, the LD90 turned out to be 19 J cm**-2 in the assay on EMT6 [2] and 0.48 J cm**-2 with EMT6 [6]. In the assay with EMT6 [5], this compound returned an LC90 of 0.8 µM.

Take `Oc1ccc2c(c1)-c1nc-2nc2[n-]c(nc3nc(nc4[n-]c(n1)c1ccccc41)-c1ccccc1-3)c1ccc(O)cc21.[Zn+2]`: the Tumor response in the assay on Mus musculus [1] is reported as 0%; in the assay on Mus musculus [3], 0%; with Mus musculus [9], “Light”; in the assay on Mus musculus [8], 75%. The figures for the LD90 with EMT6 [2] and in the assay with EMT6 [6] were 7.5 J cm**-2 and 0.4 J cm**-2, respectively. Also, the LC90 in the assay on EMT6 [5] is 0.58 µM.

On to `Oc1cc2c(cc1O)-c1nc-2nc2[n-]c(nc3nc(nc4[n-]c(n1)c1ccccc41)-c1ccccc1-3)c1ccccc21.[Zn+2]`, for which the Tumor response is 25% in the assay on Mus musculus [1]; 62% in the assay on Mus musculus [3]; “Important” in the assay with Mus musculus [10]; “Important” in the assay with Mus musculus [11]; 0% in the assay on Mus musculus [8]. The LD90 in the assay on EMT6 [2] was determined as 2.4 J cm**-2; with EMT6 [6], 0.25 J cm**-2. Moreover, the LC90 in the assay with EMT6 [5] worked out at 0.3 µM.

`Oc1ccc2c(c1)-c1nc-2nc2[n-]c(nc3nc(nc4[n-]c(n1)c1ccc(O)cc41)-c1ccc(O)cc1-3)c1ccc(O)cc21.[Zn+2]`: in the assay with Mus musculus [12], the outcome was inactive. Also, the Tumor response in the assay on Mus musculus [13] was 0%. The LD90 result in the assay with EMT6 [2] (setting [18]) and in the assay on EMT6 [6] (setting [18]) was “inactive” each time. Also, in the assay on Mus musculus [14], the Tumor response entry is “inactive”. For the same compound, in the assay on EMT6 [5] (setting [18]), the LC90 entry is “inactive”. The compound further gave an LC90 in [15] greater than 100 µM.

For the compound `[Zn+2].c1ccc2c(c1)-c1nc-2nc2[n-]c(nc3nc(nc4[n-]c(n1)c1ccccc41)-c1ccccc1-3)c1ccccc21` [(PHTHALOCYANINATO)ZINC(II)], the LD90 with EMT6 [2] is 0.14 J cm**-2. In addition, the LC90 result in the assay on EMT6 [5] (setting [18]) and with EMT6 [16] was “inactive” in each case. For the same compound, the LD90 result in the assay on EMT6 [6] (setting [18]) was “inactive”. This compound also yielded a Tumor response in the assay with Mus musculus [8] of 100%. Further, the Tumor response result in the assay listed under Mus musculus [17] is “inactive”.
